Rows were chosen to be rich in hits. Some 3.7% of all compounds tested hit in one or more screens of this group.
OX1R antag-1 = OX1R (HCRTR1) antagonists, primary screen, fluorescence, CHO/OX1R cells, Fluo-8 calcium, orexin A. Orexin/Hypocretin receptor type 1 (Homo sapiens), O43613. Fluo-8 calcium fluorescence. inhibition, % at 5 µM. 0.43% of 330,000 active. AID 434989, 2010;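 active = inhibition above its plate's threshold, mean inhibition of all tested compounds on the plate plus 3 SD, cut at about 37% in these data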;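 note: 0% = orexin A challenge wells and 100% = SB-334867-A antagonist wells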
OX1R antag-2 = antagonists of human orexin 1 receptor (OX1R); 1.8% of 330,000 active; inhibition, % at 6.6 µM; OX1R-expressing cells, FRET antagonist read-out; in the data active = inhibition mostly above about 38%, no sharp cut-off; inactive = mostly below about 40%;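 note: 0% = agonist challenge alone and 100% = reference antagonist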
GPR7 antagonist = GPR7 receptor antagonists, primary screen, cell-based, fluorescence, single concentration | inhibition, % at 4.4 µM | Neuropeptides B/W receptor type 1 (Homo sapiens), P48145 | 1.1% of 290,000 active | GPR7-expressing cells, fluorescence antagonist assay | AID 1861, 2009; in the data active = inhibition above about 16%, passing the limit was not always enough;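 note: cells stimulated with the agonist NPW; 0% = agonist with vehicle and 100% = vehicle without agonist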
Target sequence (P48145 whole entry, looked up): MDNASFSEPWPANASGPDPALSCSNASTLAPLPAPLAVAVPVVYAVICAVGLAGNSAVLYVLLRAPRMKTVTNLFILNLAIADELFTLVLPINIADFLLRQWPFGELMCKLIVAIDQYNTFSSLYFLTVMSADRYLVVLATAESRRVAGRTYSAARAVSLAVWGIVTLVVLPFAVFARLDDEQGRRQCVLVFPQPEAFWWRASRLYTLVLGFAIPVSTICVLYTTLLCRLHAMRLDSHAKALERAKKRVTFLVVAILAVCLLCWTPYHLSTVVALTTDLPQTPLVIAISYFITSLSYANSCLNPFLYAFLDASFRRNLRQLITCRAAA
PGE2 EP2 inh = human EP2 receptor antagonists, primary screen, TR-FRET cAMP, C6 glioma cells; Prostaglandin E2 receptor EP2 subtype (Homo sapiens), P43116; C6 glioma cells expressing human EP2; cells stimulated with saturating PGE2; inhibition, % at 25 µM; 0.52% of 260,000 active; AID 1422, 2008;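 active = percent inhibition above 40 after rounding to a whole number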;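 note: rat C6 glioma host cells with rolipram phosphodiesterase inhibitor present; the protocol text gives 20 µM as final concentration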
Target sequence (P43116 whole entry, looked up): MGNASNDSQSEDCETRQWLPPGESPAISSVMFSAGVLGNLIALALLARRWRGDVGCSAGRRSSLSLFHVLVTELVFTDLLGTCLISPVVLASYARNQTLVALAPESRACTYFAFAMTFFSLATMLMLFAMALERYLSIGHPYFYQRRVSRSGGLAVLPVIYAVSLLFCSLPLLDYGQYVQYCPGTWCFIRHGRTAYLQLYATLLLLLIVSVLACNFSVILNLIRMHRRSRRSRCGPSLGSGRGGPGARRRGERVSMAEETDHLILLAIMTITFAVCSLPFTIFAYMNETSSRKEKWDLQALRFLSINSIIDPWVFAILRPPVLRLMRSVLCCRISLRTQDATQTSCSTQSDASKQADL
CHO parental Ca = ATP-evoked calcium signal inhibitors, parental CHO, primary screen, counter-screen for OX1R antagonist project, cell-based, fluorescence, Fluo-8 calcium dye. parental CHO-K1, ATP-induced calcium, Fluo-8 fluorescence. 0.63% of 330,000 active. inhibition, % at 5.6 µM. AID 463079, 2010;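 active = inhibition above that plate's mean sample inhibition plus 3 SD, cut at about 26% in these data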;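 note: 0% = ATP-challenged DMSO wells and 100% = DMSO wells without ATP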
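Material: Parental CHO cells | Reagent: ATP | Compound dosing: Single nominal dose of 5.6 µM per compound | Detection: Intracellular calcium via Fluo-8 no-wash fluorescent dye | Read-out: % inhibition of ATP-induced calcium mobilization | Benchmarks: Low control ATP plus DMSO, high control DMSO only | Replicates: Singlicate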
EP2 modulator = EP2 receptor modulators, cAMP readout, primary screen, cell-based, HTRF cAMP, PGE2 stimulation; Prostaglandin E2 receptor EP2 subtype (Homo sapiens), P43116; EP2-expressing cells, cAMP HTRF FRET, PGE2 co-stimulation; induction, % at 25 µM; 0.83% of 260,000 active; AID 940, 2007;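 active = compounds whose cAMP rise, as percent of the full-agonist control response, exceeds 60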;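 note: rat C6 glioma line stably carrying human EP2 under a CMV promoter; the protocol text gives 20 µM as final concentration; 100% = response of wells given 1 µM PGE2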
GPR7 antag cf = GPR7 receptor antagonists, confirmation, cell-based, fluorescence, single concentration; shares compounds with GPR7 antagonist; GPR7-expressing cells, calcium fluorescence antagonist mode; inhibition, % at 4.4 µM; 52% of 2,400 active; AID 1952, 2009; in the data active = inhibition above about 24%;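 note: stimulated with the GPR7 agonist NPW; 0% = agonist plus vehicle and 100% = vehicle alone without agonist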
MCHR1 antag = MCHR1 antagonists in cells, counter-screen for GPR7 antagonist project, cell-based, fluorescence, human; 62% of 2,400 active; shares compounds with GPR7 antagonist; inhibition, % at 4.4 µM; AID 2148, 2009; MCHR1-expressing cells, fluorescence antagonist assay; in the data active = inhibition above about 22%;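 note: 0% = vehicle with agonist and 100% = vehicle without agonist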
Starred values were filed as active, the others as inactive.

How did CCCC(CCC)C(=O)Nc1ccc2c(c1)N(C(=O)CCN1CCN(C)CC1)c1ccccc1CC2 do in these assays?
OX1R antag-1: -21; OX1R antag-2: 6; GPR7 antagonist: 28*; PGE2 EP2 inh: 8; CHO parental Ca: -6; EP2 modulator: -26; GPR7 antag cf: 28*; MCHR1 antag: 18

What do the screens show for `COc1ccc(NC(=O)CCS(=O)(=O)c2ccccc2Cl)cc1S(=O)(=O)Nc1ccc(Cl)cc1`?
OX1R antag-1: 0; OX1R antag-2: 15; GPR7 antagonist: 25*; PGE2 EP2 inh: 18; CHO parental Ca: -10; EP2 modulator: -52; GPR7 antag cf: 23; MCHR1 antag: 25*

What do the screens show for `COc1ccc(C(CCNC(C)c2ccccc2)c2ccc(F)cc2)cc1` (stereo unspecified)?
OX1R antag-1: 1; OX1R antag-2: 7; GPR7 antagonist: 40*; PGE2 EP2 inh: 13; CHO parental Ca: -1; EP2 modulator: 9; GPR7 antag cf: 47*; MCHR1 antag: 56*

How did COc1cc2nc(CN(C)Cc3ccc(SC)cc3)[nH]c(=O)c2cc1OC do in these assays?
OX1R antag-1: -20; OX1R antag-2: 4; GPR7 antagonist: -5; PGE2 EP2 inh: 7; CHO parental Ca: -20; EP2 modulator: -23

How did CCCCn1c(SCC(=O)Nc2nnc(CC)s2)nc2ccccc2c1=O do in these assays?
OX1R antag-1: -14; OX1R antag-2: 6; GPR7 antagonist: -13; PGE2 EP2 inh: 8; CHO parental Ca: -10; EP2 modulator: 10

How did Cc1cc(C(F)(F)F)nn1CC(=O)Nc1cccnc1 do in these assays?
OX1R antag-1: -20; OX1R antag-2: 4; GPR7 antagonist: -2; CHO parental Ca: -11; EP2 modulator: 14

What do the screens show for `Cc1ccccc1CC1(CO)CCCN(C(=O)c2ccccc2Cl)C1` (stereo unspecified)?
OX1R antag-1: 6; OX1R antag-2: 14; GPR7 antagonist: 34*; PGE2 EP2 inh: 13; CHO parental Ca: -3; EP2 modulator: -71; GPR7 antag cf: 32*; MCHR1 antag: 18

Results for COc1ccccc1-c1cc(-c2ccc(O)cc2)nc(N)c1C#N ?
OX1R antag-1: -24; OX1R antag-2: 10; GPR7 antagonist: 37*; CHO parental Ca: 2; GPR7 antag cf: 11; MCHR1 antag: 17

Results for CCCCCCCC[n+]1cccc(C(=O)N(CC)CC)c1 ?
OX1R antag-1: 9; OX1R antag-2: 7; GPR7 antagonist: -6; PGE2 EP2 inh: 11; CHO parental Ca: -4; EP2 modulator: 16

Results for CC1C/C(=N/N=C2/NC(=O)CS2)CC(C)(C)C1 (stereo unspecified) ?
OX1R antag-1: -8; OX1R antag-2: 12; GPR7 antagonist: -27; PGE2 EP2 inh: 8; CHO parental Ca: -12; EP2 modulator: 8

Results for Cc1cc(C)cc(Oc2ccc(NC(=O)C3CC=CCC3C(=O)O)cc2)c1 (stereo unspecified) ?
OX1R antag-1: -14; OX1R antag-2: 13; GPR7 antagonist: -3; PGE2 EP2 inh: 10; CHO parental Ca: -2; EP2 modulator: 9

How did CC1CCC(C(C)C)C(OCC(O)CN2CCCC(C)C2)C1 (stereo unspecified) do in these assays?
OX1R antag-1: -33; OX1R antag-2: 19; GPR7 antagonist: 32*; PGE2 EP2 inh: 5; CHO parental Ca: -4; EP2 modulator: -8; GPR7 antag cf: 39*; MCHR1 antag: 25*

Results for Fc1ccccc1NC(=S)N1CCN(C/C=C/c2ccccc2)CC1 ?
OX1R antag-1: -24; OX1R antag-2: 9; GPR7 antagonist: 8; PGE2 EP2 inh: 7; CHO parental Ca: -16; EP2 modulator: -29

How did CC(/C=C\c1ccccc1)=C/C(=O)O do in these assays?
OX1R antag-1: -13; OX1R antag-2: 1; GPR7 antagonist: -3; PGE2 EP2 inh: 2; CHO parental Ca: -5; EP2 modulator: -8

How did C/C(=N\NC(=O)c1ccc2c(c1)OCO2)c1ccc2c(c1)OCO2 do in these assays?
OX1R antag-1: -11; OX1R antag-2: 22; GPR7 antagonist: 13; PGE2 EP2 inh: 3; CHO parental Ca: -13; EP2 modulator: -14

What do the screens show for `Cc1occc1-c1n[nH]c(=S)n1CC(C)C`?
OX1R antag-1: -19; OX1R antag-2: 20; GPR7 antagonist: -6; PGE2 EP2 inh: 18; CHO parental Ca: -4; EP2 modulator: 17

Results for COc1ccccc1N1CCN(C(=O)/C=C/c2cccc([N+](=O)[O-])c2)CC1 ?
OX1R antag-1: -13; OX1R antag-2: 3; GPR7 antagonist: 32*; PGE2 EP2 inh: 4; CHO parental Ca: -16; EP2 modulator: -34; GPR7 antag cf: 16; MCHR1 antag: 33*

How did Cc1cc([N+](=O)[O-])ccc1-c1ccc(C2Nc3ccccc3C(=O)N2O)o1 (stereo unspecified) do in these assays?
OX1R antag-1: -17; OX1R antag-2: 8; GPR7 antagonist: -6; PGE2 EP2 inh: 10; CHO parental Ca: -10; EP2 modulator: 0

How did CC(=O)Nc1ccc(S(=O)(=O)NC(C)c2ccccc2)cc1 (stereo unspecified) do in these assays?
GPR7 antagonist: -14

How did CN(Cc1ccccn1)C(=O)CC1C(=O)NCCN1Cc1cccc(Oc2ccccc2)c1 (stereo unspecified) do in these assays?
OX1R antag-1: -23; OX1R antag-2: 14; GPR7 antagonist: 26*; PGE2 EP2 inh: 7; CHO parental Ca: -18; EP2 modulator: -12; GPR7 antag cf: -6; MCHR1 antag: 5

What do the screens show for `COc1ccc(-c2[nH]ncc2N=Nc2cc(C)cc(C)c2)cc1`?
OX1R antag-1: 4; OX1R antag-2: 17; GPR7 antagonist: -7; PGE2 EP2 inh: 6; CHO parental Ca: 23; EP2 modulator: 33

How did COc1ccc(C(CCNCc2ccc(F)cc2)c2ccc(F)cc2)cc1 (stereo unspecified) do in these assays?
OX1R antag-1: 1; OX1R antag-2: 21; GPR7 antagonist: 39*; PGE2 EP2 inh: 3; CHO parental Ca: -9; EP2 modulator: 27; GPR7 antag cf: 50*; MCHR1 antag: 77*

How did O=S(=O)(Nc1nc2ccccc2nc1NCc1ccco1)c1ccccc1 do in these assays?
OX1R antag-1: -16; OX1R antag-2: 20; GPR7 antagonist: -7; PGE2 EP2 inh: 1; CHO parental Ca: -9; EP2 modulator: 27

Assay outcomes from PubChem BioAssay.
